According to ChEMBL document CHEMBL5715951, “Synergistic Reactivation of Latent HIV Expression by Ingenol-3-Angelate, PEP005, Targeted NF-kB Signaling in Combination with JQ1 Induced p-TEFb Activation” (PLoS Pathog, 2015):
The source made the active and inactive calls. No cut-off for these calls is given here.

Assays:
[1] = tested on: U1; assay: Anti retroviral activity against PEP005 treated human U1 cells harbouring complete HIV genomes with Tat gene mutation assessed as fold increase in HIV reactivation at 2 uM followed by 6 nM of PEP005 incubated for 24 hrs by flow cytometry analysis; type: functional
[2] = tested on: J-Lat A1; assay: Anti retroviral activity against human J-Lat A1 cells harboring a single copy of latent HIV LTR assessed as HIV reactivation at 2 uM incubated for 24 hrs by flow cytometry analysis; type: functional, cell-based
Summary of the method: (§1)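 J-Lat A1 cells (single latent LTR-GFP copy) treated 24 h at fixed levels (10 nM PEP005, 500 nM SAHA, 2 μM JQ1/GSK343/Prostratin, 10 ng/ml TNF, 5 ng/ml PMA); percentage GFP-positive cells by flow cytometry.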

[3] = tested on: J-Lat A1; assay: Anti retroviral activity against PEP005 treated human J-Lat A1 cells harboring a single copy of latent HIV LTR assessed as HIV reactivation at 2 uM incubated for 24 hrs by flow cytometry analysis; type: functional, cell-based
Summary of the method: (§2)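 J-Lat A1 cells (RPMI1640, 10% FBS, 37°C, 5% CO2) exposed to 2 μM agent alone or combined with 6 nM PEP005 for 24 h; percentage of GFP-expressing cells by flow cytometry; Bliss independence model for synergy; ≥3 independent experiments in triplicate.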

[4] = tested on: J-Lat A1; assay: Anti retroviral activity against PEP005 treated human J-Lat A1 cells harboring a single copy of latent HIV LTR assessed as HIV reactivation at 2 uM followed by 6 nM of PEP005 incubated for 24 hrs by flow cytometry analysis; type: functional, cell-based; summary of the method: as §2
[5] = Inhibition of PKCtheta/PKCdelta in HIV infected human J-Lat A cells assessed as reduction of PEP005 induced disruption of HIV latency treated at 2.5 nM relative to control; design: species or system J-Lat A1; scale not given: the % may be the effect or the level left; conditions: condition hiv infection
[6] = tested on: J-Lat A1; assay: Anti retroviral activity against human J-Lat A1 cells harboring a single copy of latent HIV LTR assessed as HIV reactivation at 5 ng/ml incubated for 24 hrs by flow cytometry analysis; type: functional, cell-based; summary of the method: as §1
[7] = tested on: J-Lat A1; assay: Anti retroviral activity against human J-Lat A1 cells harboring a single copy of latent HIV LTR assessed as HIV reactivation at 500 nM incubated for 24 hrs by flow cytometry analysis; type: functional, cell-based; summary of the method: as §1
[8] = tested on: J-Lat A1; assay: Induction of cell cycle arrest in human J-Lat A1 cells assessed as accumulation of cells at S phase at 12 nM for 24 hrs BrdU ELISA analysis; type: functional, cell-based
Summary of the method: (§3)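 U1, J-Lat A1 or healthy-donor CD4+ T cells treated 24 h with 12 nM PEP005; S-phase progression by BrdU incorporation ELISA; doxorubicin […] positive control.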

[9] = tested on: U1; assay: Induction of cell cycle arrest in human U1 cells assessed as accumulation of cells at S phase at 12 nM for 24 hrs BrdU ELISA analysis; type: functional, cell-based; summary of the method: as §3
[10] = Inhibition of PKCtheta/PKCdelta in HIV infected human J-Lat A cells assessed as reduction of HIV latent reactivation treated at 6 nM in presence of PKC inhibitor relative to control; design: species or system J-Lat A1; scale not given: the % may be the effect or the level left; conditions: condition hiv infection
Summary of the method: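 J-Lat A1 cells got 6 nM PEP005 together with 1, 2 or 5 μM PKCθ/δ inhibitor. HIV reactivation was read as GFP expression by RT-qPCR against PEP005-only cells. Data from at least 3 independent experiments in triplicate.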

[11] = tested on: CD4+ T cell; assay: Induction of cell cycle arrest in human CD4+ T cells assessed as accumulation of cells at S phase at 12 nM for 24 hrs BrdU ELISA analysis; type: functional, cell-based; summary of the method: as §3
[12] = Binding affinity of NFkappa B to HIV LTR in human J-Lat A1 cells assessed as reduction in compound induced fold increase at 12 nM in presence of PKC inhibitor by ChIP-qPCR analysis relative to control; design: scale not given: the % may be the effect or the level left; conditions: condition hiv infection
Summary of the method: (§4)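 ChIP-qPCR on J-Lat A1 cells, 1x10^6 per sample, given 12 nM PEP005 with or without a PKCδ/θ inhibitor. Cells fixed in 1% formaldehyde and lysed in SDS/EDTA/Tris pH 8.1 buffer with protease inhibitors. Chromatin sonicated to 200–1500 bp. Immune complexes taken on protein A/G-agarose for 45 min, then reverse cross-linked overnight. NF-κB/p65 binding at HIV LTR read by SYBR qPCR. Data from at least 3 independent experiments in triplicate.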

[13] = tested on: J-Lat A1; assay: Induction of PKC/NF-Kappa B pathway in human J-Lat A1 cells assessed as upregulation of PKC delta at 12 nM at 1 hr by Western blotting analysis; type: cell-based
Summary of the method: (§5)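 One million J-Lat A1 cells incubated with 12 nM PEP005 up to 6 h; RIPA extracts with protease/phosphatase inhibitors; immunoblots for PKC isoforms, phospho-PKCδ/θ, NF-κB/p65 and phospho-IκBα (Ser32), β (Thr19/Ser23), ε (Ser18/22); band intensities by densitometry, three independent experiments.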

[14] = tested on: J-Lat A1; assay: Anti retroviral activity against human J-Lat A1 cells harboring a single copy of latent HIV LTR assessed as HIV reactivation by flow cytometry analysis; type: functional, cell-based; conditions: dose 2-40 nM
Summary of the method: (§6)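 J-Lat A1 cells exposed to PEP005 over 2–40 nM for 24 h; HIV reactivation as GFP expression by flow cytometry, fold versus untreated; viability by Live/Dead dye staining, flow cytometry.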

[15] = Induction of PKCtheta/PKCdelta phosphorylation at Ser676/Ser643 in human J-Lat A1 cells assessed as fold change measured after 30 mins; conditions: condition hiv infection, 0.5 h
[16] = tested on: J-Lat A1; assay: Anti retroviral activity against human J-Lat A1 cells harboring a single copy of latent HIV LTR assessed as HIV reactivation at 10 nM incubated for 24 hrs by flow cytometry analysis; type: functional, cell-based; summary of the method: as §1
[17] = tested on: J-Lat A1; assay: Induction of PKC/NF-Kappa B pathway in human J-Lat A1 cells assessed as upregulation of PKC mu/D at 12 nM upto 6 hrs by Western blotting analysis; type: cell-based; summary of the method: as §5
[18] = tested on: CD4+ T cell; assay: Induction of pro-inflammatory cytokine TNF-alpha expression in human CD4+ T cells at 6 to 12 nM for 24 to 72 hrs by RT-qPCR analysis; type: functional, cell-based; conditions: dose 6-12 nM, time 24-72 hrs
Summary of the method: (§7)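 CD4+ T cells from healthy HIV-negative donors treated with 6 or 12 nM PEP005 for 24 or 72 h; TNF-α, IFN-γ, IL-2 and IL-6 mRNA quantified by RT-qPCR normalized to GAPDH.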

[19] = Cytotoxicity against human CD4+ T cells assessed as change in CD25 expression at 12 nM for 24 hrs by RT-qPCR analysis; type: toxicity, cell-based; conditions: cd4+ t cell, 0.012 µM
Summary of the method: (§8)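 CD4+ T cells purified from uninfected donors, treated 24 h with 12 nM; total RNA extracted and CD38, CD69, CD25 and HLA-DR transcripts measured by RT-qPCR.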

[20] = Cytotoxicity against human CD4+ T cells assessed as change in CD69 expression at 12 nM for 24 hrs by RT-qPCR analysis; type: toxicity, cell-based; conditions: cd4+ t cell, 0.012 µM; summary of the method: as §8
[21] = tested on: CD4+ T cell; assay: Induction of pro-inflammatory cytokine IFN-gamma expression in human CD4+ T cells at 6 to 12 nM for 24 to 72 hrs by RT-qPCR analysis; type: functional, cell-based; conditions: dose 6-12 nM, time 24-72 hrs; summary of the method: as §7
[22] = Binding affinity of NFkappa B to HIV LTR in human J-Lat A1 cells assessed as fold increase at 12 nM by ChIP-qPCR analysis; conditions: condition hiv infection; summary of the method: as §4
[23] = tested on: J-Lat A1; assay: Cytotoxicity against human J-Lat A1 cells harboring a single copy of latent HIV LTR assessed as cell viability at 2 to 40 nM by Live/Dead dye staining assay; type: functional, cell-based; conditions: dose 2-40 nM; summary of the method: as §6
[24] = tested on: J-Lat A1; assay: Effect on NF kappaB/p65 expression in human […] at 12 nM upto 6 hrs by Western blotting analysis; type: functional, cell-based; summary of the method: as §5
[25] = Anti retroviral activity against human J-Lat A1 cells harboring a single copy of latent HIV LTR assessed as fold increase in HIV reactivation at 20 nM by flow cytometry analysis; type: functional; summary of the method: as §6
[26] = tested on: CD4+ T cell; assay: Induction of pro-inflammatory cytokine IL-6 expression in human CD4+ T cells at 6 to 12 nM for 24 to 72 hrs by RT-qPCR analysis; type: functional, cell-based; conditions: dose 6-12 nM, time 24-72 hrs; summary of the method: as §7
[27] = tested on: J-Lat A1; assay: Induction of PKC/NF-Kappa B pathway in human J-Lat A1 cells assessed as upregulation of PKC alpha at 12 nM upto 6 hrs by Western blotting analysis; type: cell-based; summary of the method: as §5
[28] = tested on: J-Lat A1; assay: Induction of PKC/NF-Kappa B pathway in human J-Lat A1 cells assessed as upregulation of PKC theta at 12 nM upto 6 hrs by Western blotting analysis; type: cell-based; summary of the method: as §5
[29] = Cytotoxicity against human CD4+ T cells assessed as change in CD38 expression at 12 nM for 24 hrs by RT-qPCR analysis; type: toxicity, cell-based; conditions: cd4+ t cell, 0.012 µM; summary of the method: as §8
[30] = target: T1, Inhibitor of nuclear factor kappa-B kinase subunit beta (Homo sapiens) (UniProt O14920); assay: Induction of IkappaB beta phosphorylation in human […] at 12 nM upto 6 hrs by Western blotting analysis; type: cell-based; conditions: J-Lat A1; summary of the method: as §5
T1 sequence (whole entry): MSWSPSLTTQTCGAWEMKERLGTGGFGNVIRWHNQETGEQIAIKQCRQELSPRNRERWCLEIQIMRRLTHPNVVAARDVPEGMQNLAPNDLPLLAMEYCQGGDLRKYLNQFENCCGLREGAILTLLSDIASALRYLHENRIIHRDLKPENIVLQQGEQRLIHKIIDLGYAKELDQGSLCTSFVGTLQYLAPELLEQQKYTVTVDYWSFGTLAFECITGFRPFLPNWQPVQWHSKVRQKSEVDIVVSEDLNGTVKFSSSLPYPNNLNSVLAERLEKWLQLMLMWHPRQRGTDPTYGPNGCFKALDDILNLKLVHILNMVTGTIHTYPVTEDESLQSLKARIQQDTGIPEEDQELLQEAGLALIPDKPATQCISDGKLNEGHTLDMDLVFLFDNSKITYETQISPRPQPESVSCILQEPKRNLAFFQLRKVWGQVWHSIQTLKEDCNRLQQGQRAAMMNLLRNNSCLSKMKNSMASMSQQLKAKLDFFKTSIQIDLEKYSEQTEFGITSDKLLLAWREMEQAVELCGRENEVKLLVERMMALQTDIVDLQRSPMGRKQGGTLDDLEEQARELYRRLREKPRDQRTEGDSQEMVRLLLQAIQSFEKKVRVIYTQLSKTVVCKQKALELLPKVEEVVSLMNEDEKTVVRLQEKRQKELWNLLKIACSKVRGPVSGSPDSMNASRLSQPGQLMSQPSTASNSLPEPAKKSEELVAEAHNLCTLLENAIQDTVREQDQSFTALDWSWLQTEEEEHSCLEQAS

[31] = tested on: CD4+ T cell; assay: Induction of pro-inflammatory cytokine IL-2 expression in human CD4+ T cells at 6 to 12 nM for 24 to 72 hrs by RT-qPCR analysis; type: functional, cell-based; conditions: dose 6-12 nM, time 24-72 hrs; summary of the method: as §7
[32] = tested on: U1; assay: Anti retroviral activity against human U1 cells harbouring HIV genomes with Tat gene mutation assessed as fold increase in HIV reactivation at 6 nM by flow cytometry analysis; type: functional

## Cc1sc2c(c1C)C(c1ccc(Cl)cc1)=N[C@@H](CC(=O)OC(C)(C)C)c1nnc(C)n1-2
[1]
  fold change (FC): 250
[2]
  Activity: Active
[3]
  Activity: Active
[4]
  Activity: Active

## Cc1ccc(S(=O)(=O)/C=C/C#N)cc1
[5]
  Activity: 50%

## CC(=O)O[C@@]12C[C@@H](C)[C@@]3(O)[C@@H](C=C(CO)C[C@]4(O)C(=O)C(C)=C[C@@H]34)[C@@H]1C2(C)C
[2]
  Activity: Active

## CCCCCCCCCCCCCC(=O)O[C@@H]1[C@@H](C)[C@@]2(O)[C@@H](C=C(CO)C[C@]3(O)C(=O)C(C)=C[C@@H]23)[C@@H]2C(C)(C)[C@]12OC(C)=O
[6]
  Activity: Active

## CCCc1cc(C)[nH]c(=O)c1CNC(=O)c1cc(-c2ccnc(N3CCN(C)CC3)c2)cc2c1cnn2C(C)C
[2]
  Activity: inactive
[4]
  Activity: Active

## O=C(CCCCCCC(=O)Nc1ccccc1)NO
[7]
  Activity: Active

## C/C=C(/C)C(=O)O[C@H]1C(C)=C[C@]23C(=O)[C@@H](C=C(CO)[C@@H](O)[C@]12O)[C@H]1[C@@H](C[C@H]3C)C1(C)C [INGENOL MEBUTATE]
[8]
  Activity: inactive
[9]
  Activity: inactive
[10]
  Activity: >65%
[11]
  Activity: inactive
[12]
  Activity: >70%
[13]
  Activity: Active
[14]
  Activity: Dose-Dependent Effect
[15]
  fold change (FC): 2
[16]
  Activity: Active
[17]
  Activity: inactive
[18]
  Activity: inactive
[19]
  Activity: Non-Toxic
[20]
  Activity: Non-Toxic
[21]
  Activity: inactive
[22]
  fold change (FC): 6
[23]
  Activity: inactive
[24]
  Activity: inactive
[25]
  fold change (FC): 7
[26]
  Activity: inactive
[27]
  Activity: inactive
[28]
  Activity: inactive
[29]
  Activity: Non-Toxic
[30]
  Activity: inactive
[31]
  Activity: inactive
[32]
  fold change (FC): 25
